ChEMBL document CHEMBL3112485, “7-Chloroquinolinotriazoles: synthesis by the azide-alkyne cycloaddition click chemistry, antimalarial activity, cytotoxicity and SAR studies” (Eur J Med Chem, 2014)

Experiments:
[1] = Selectivity index, ratio of CC50 for human HepG2 cells to IC50 for chloroquine-resistant and mefloquine-sensitive Plasmodium falciparum W2; format: functional
[2] = Cytotoxicity against human HepG2 cells after 24 hrs by MTT assay; format: cell-based
Plasmodium falciparum = assay: Antimalarial activity against chloroquine-resistant and mefloquine-sensitive Plasmodium falciparum W2 infected in human erythrocytes after 48 hrs by HRP2-ELISA; format: functional, organism-based; conditions: W2, 48 h
Method in brief: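 Ring-stage cultures sorbitol-synchronized; RBC suspension at 0.05% parasitemia, 1.5% hematocrit in RPMI with 10% human plasma, exposed to serial compound concentrations 48 h. Background wells harvested at 24 h and subtracted. Freeze-thaw lysis, then anti-HRP2 sandwich ELISA with TMB, absorbance 450 nm. IC50 from sigmoidal dose-response versus drug-free and standard-drug controls; triplicate per concentration, experiments in duplicate.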

SMILES: CCc1ccccc1C(=O)OCc1cn(-c2ccnc3cc(Cl)ccc23)nn1
- Ratio CC50/IC50 [1]: <20
- CC50 at 24 h [2]: > 2550 µM
- IC50 (Plasmodium falciparum; read-out: IC50): > 128 µM

SMILES: Cc1ccc(C(=O)OCCCc2cn(-c3ccnc4cc(Cl)ccc34)nn2)cc1
- Ratio CC50/IC50 [1]: <20
- CC50 at 24 h [2]: > 2460 µM
- IC50 (Plasmodium falciparum; read-out: IC50): > 123 µM

SMILES: COc1ccc(C(=O)OCCCc2cn(-c3ccnc4cc(Cl)ccc34)nn2)cc1
- Ratio CC50/IC50 [1]: <3
- CC50 at 24 h [2]: 347 µM
- IC50 (Plasmodium falciparum; read-out: IC50): > 113 µM

SMILES: CCN(CC)Cc1cn(-c2ccnc3cc(Cl)ccc23)nn1
- Ratio CC50/IC50 [1]: <11.2
- CC50 at 24 h [2]: 1850 µM
- IC50 (Plasmodium falciparum; read-out: IC50): > 166 µM

SMILES: CC(C)(O)c1cn(-c2ccnc3cc(Cl)ccc23)nn1
- Ratio CC50/IC50 [1]: 4.9
- CC50 at 24 h [2]: 442 µM
- IC50 (Plasmodium falciparum; read-out: IC50): 90.3 µM

SMILES: CCc1ccc(C(=O)OCc2cn(-c3ccnc4cc(Cl)ccc34)nn2)cc1
- Ratio CC50/IC50 [1]: <20
- CC50 at 24 h [2]: > 2550 µM
- IC50 (Plasmodium falciparum; read-out: IC50): > 128 µM

SMILES: O=C(OCc1cn(-c2ccnc3cc(Cl)ccc23)nn1)c1ccc(C(F)(F)F)cc1
- Ratio CC50/IC50 [1]: <9.2
- CC50 at 24 h [2]: 1070 µM
- IC50 (Plasmodium falciparum; read-out: IC50): > 116 µM

SMILES: CN(C)Cc1cn(-c2ccnc3cc(Cl)ccc23)nn1
- Ratio CC50/IC50 [1]: 67.5
- CC50 at 24 h [2]: 1850 µM
- IC50 (Plasmodium falciparum; read-out: IC50): 27.4 µM
- IC50 (Plasmodium falciparum; read-out: pIC50 (converted)): 26.9 µM

SMILES: CCc1ccc(C(=O)OCCCc2cn(-c3ccnc4cc(Cl)ccc34)nn2)cc1
- Ratio CC50/IC50 [1]: <21.4
- CC50 at 24 h [2]: > 2550 µM
- IC50 (Plasmodium falciparum; read-out: IC50): > 119 µM

SMILES: CCN(CC)CCCC(C)Nc1ccnc2cc(Cl)ccc12 (configuration not stated) [CHLOROQUINE]
- CC50 at 24 h [2]: 810 µM

SMILES: COc1c(F)c(F)cc(C(=O)OCc2cn(-c3ccnc4cc(Cl)ccc34)nn2)c1F
- Ratio CC50/IC50 [1]: <20
- CC50 at 24 h [2]: > 2230 µM
- IC50 (Plasmodium falciparum; read-out: IC50): > 112 µM

SMILES: OC1CCN(Cc2cn(-c3ccnc4cc(Cl)ccc34)nn2)CC1
- Ratio CC50/IC50 [1]: 22.7
- CC50 at 24 h [2]: 930 µM
- IC50 (Plasmodium falciparum; read-out: IC50): 40.9 µM
- IC50 (Plasmodium falciparum; read-out: pIC50 (converted)): 40.7 µM

SMILES: Clc1ccc2c(-n3cc(-c4ccccc4)nn3)ccnc2c1
- Ratio CC50/IC50 [1]: <7.2
- CC50 at 24 h [2]: 574 µM
- IC50 (Plasmodium falciparum; read-out: IC50): > 80 µM

SMILES: COc1ccc(C(=O)OCc2cn(-c3ccnc4cc(Cl)ccc34)nn2)cc1
- Ratio CC50/IC50 [1]: <2.4
- CC50 at 24 h [2]: 303 µM
- IC50 (Plasmodium falciparum; read-out: IC50): > 127 µM

SMILES: CC(C)(C)c1ccc(C(=O)OCc2cn(-c3ccnc4cc(Cl)ccc34)nn2)cc1
- Ratio CC50/IC50 [1]: <20
- CC50 at 24 h [2]: > 2380 µM
- IC50 (Plasmodium falciparum; read-out: IC50): > 119 µM

SMILES: Clc1ccc2c(-n3cc(CN4CCOCC4)nn3)ccnc2c1
- Ratio CC50/IC50 [1]: <20
- CC50 at 24 h [2]: > 3040 µM
- IC50 (Plasmodium falciparum; read-out: IC50): > 152 µM

SMILES: O=C(OCCCc1cn(-c2ccnc3cc(Cl)ccc23)nn1)c1ccccc1
- Ratio CC50/IC50 [1]: <9.4
- CC50 at 24 h [2]: 1200 µM
- IC50 (Plasmodium falciparum; read-out: IC50): > 128 µM

SMILES: CN(C)c1ccc(-c2cn(-c3ccnc4cc(Cl)ccc34)nn2)cc1
- Ratio CC50/IC50 [1]: >71.1
- CC50 at 24 h [2]: > 2860 µM
- IC50 (Plasmodium falciparum; read-out: IC50): 40.3 µM
- IC50 (Plasmodium falciparum; read-out: pIC50 (converted)): 39.8 µM

SMILES: COc1ccc2cc(-c3cn(-c4ccnc5cc(Cl)ccc45)nn3)ccc2c1
- Ratio CC50/IC50 [1]: <20
- CC50 at 24 h [2]: > 2590 µM
- IC50 (Plasmodium falciparum; read-out: IC50): > 129 µM

SMILES: O=C(OCCCc1cn(-c2ccnc3cc(Cl)ccc23)nn1)c1ccc(C(F)(F)F)cc1
- Ratio CC50/IC50 [1]: <20
- CC50 at 24 h [2]: > 2170 µM
- IC50 (Plasmodium falciparum; read-out: IC50): > 109 µM

SMILES: CC(C)(C)c1ccc(C(=O)OCCCc2cn(-c3ccnc4cc(Cl)ccc34)nn2)cc1
- Ratio CC50/IC50 [1]: <20
- CC50 at 24 h [2]: > 2230 µM
- IC50 (Plasmodium falciparum; read-out: IC50): > 112 µM

SMILES: Cc1ccc(-c2cn(-c3ccnc4cc(Cl)ccc34)nn2)cc1
- Ratio CC50/IC50 [1]: <2.2
- CC50 at 24 h [2]: 352 µM
- IC50 (Plasmodium falciparum; read-out: IC50): > 156 µM

SMILES: O=C(OCc1cn(-c2ccnc3cc(Cl)ccc23)nn1)c1ccc(Cl)cc1
- Ratio CC50/IC50 [1]: 21.5
- CC50 at 24 h [2]: 484 µM
- IC50 (Plasmodium falciparum; read-out: IC50): 22.5 µM
- IC50 (Plasmodium falciparum; read-out: pIC50 (converted)): 22.9 µM

SMILES: Clc1ccc2c(-n3cc(C4CCCCC4)nn3)ccnc2c1
- Ratio CC50/IC50 [1]: <40
- CC50 at 24 h [2]: > 3200 µM
- IC50 (Plasmodium falciparum; read-out: IC50): > 80 µM

SMILES: Clc1ccc2c(-n3cc(CN4CCCCC4)nn3)ccnc2c1
- Ratio CC50/IC50 [1]: <7.2
- CC50 at 24 h [2]: 1110 µM
- IC50 (Plasmodium falciparum; read-out: IC50): > 153 µM

SMILES: O=C(OCc1cn(-c2ccnc3cc(Cl)ccc23)nn1)c1ccccc1
- Ratio CC50/IC50 [1]: <20
- CC50 at 24 h [2]: > 2750 µM
- IC50 (Plasmodium falciparum; read-out: IC50): > 137 µM

SMILES: Fc1ccc(-c2cn(-c3ccnc4cc(Cl)ccc34)nn2)cc1
- Ratio CC50/IC50 [1]: <20
- CC50 at 24 h [2]: > 3090 µM
- IC50 (Plasmodium falciparum; read-out: IC50): > 154 µM

SMILES: OCCCc1cn(-c2ccnc3cc(Cl)ccc23)nn1
- Ratio CC50/IC50 [1]: 15.7
- CC50 at 24 h [2]: 151 µM
- IC50 (Plasmodium falciparum; read-out: IC50): 9.6 µM
- IC50 (Plasmodium falciparum; read-out: pIC50 (converted)): 10 µM
